Here are results for 16 compounds from ChEMBL document CHEMBL3864184, “Optimization of Highly Kinase Selective Bis-anilino Pyrimidine PAK1 Inhibitors” (ACS Med Chem Lett, 2016).

Series [1] can be described thus: Distribution coefficient, logD of the compound. In kind it is physicochemical. As to conditions: octanol/water.
Series [2] is described as follows: Intrinsic clearance in rat hepatocytes assessed per million cells. The format is ADME, cell-based, Hepatocyte. As to conditions: read-out: CLH.
A short description of series [3]: Clearance in mouse at 0.5 mg/kg, iv. The note with it: in vivo. In kind it is ADME, organism-based.
A short description of series [4]: Volume of distribution at steady state in mouse at 0.5 mg/kg, iv or 100 mg/kg, po. The format is ADME, organism-based. The note with it: in vivo, read-out: Vdss.
A short description of series [5]: Half life in mouse at 0.5 mg/kg, iv. The format is ADME, organism-based. As to conditions: in vivo.
Series [6] can be described thus: Cmax in mouse at 100 mg/kg, po. The format is ADME, organism-based. More on the design: dose 100 mg/kg, route oral. As to conditions: in vivo.
The nature of series [7]: Unbound fraction in mouse plasma at 0.5 mg/kg, iv or 100 mg/kg, po. The format is ADME, organism-based.
The next series relates to Mus musculus. Nature of the series: Acute toxicity in mouse at 100 mg/kg, po. The format is organism-based. As to conditions: in vivo. In short, it runs like this: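 Observed for visible signs of toxicity during a mouse pharmacokinetic study after an oral 100 mg/Kg dose. This was not a maximum tolerated dose study.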

The compound `Cc1cc(C)c(N(C)c2nc(Nc3ccc(N4CCN(C)CC4)cc3)ncc2F)cc1CO` displayed a pH-dependent lipophilicity (logD) in series [1] of 3.
On the same count and under the same terms, as for `CN(c1cccc(CO)c1)c1nc(Nc2cc(N3CCOCC3)cc(S(C)(=O)=O)c2)ncc1F`, the figure is 3; as for `CCn1c(=O)c(-c2ccc(-c3cncs3)cc2Cl)cc2cnc(Nc3ccc(N4CCN(C)CC4)cc3)nc21`, over 4.
Take `Cc1ccc(CO)cc1N(C)c1nc(Nc2ccc(N3CCN(C)CC3)c(S(C)(=O)=O)c2)ncc1F`: the pH-dependent lipophilicity (logD) in series [1] turned out to be 2.6.
`COCc1ccc(C)c(N(C)c2nc(Nc3cc(N4CCOCC4)cc(S(C)(=O)=O)c3)ncc2F)c1` gave a logD in series [1] of 3.7.
The same measure, in the same setting: as for `CCS(=O)(=O)c1cc(Nc2ncc(F)c(N(Cc3ccccc3F)c3cc(CO)ccc3C)n2)ccc1N1CCN(C)CC1`, the figure is 3.3; as for `CCN(c1cc(CO)ccc1C)c1nc(Nc2ccc(N3CCN(C)CC3)c(S(=O)(=O)CC)c2)ncc1F`, 3.5.
Still for that read-out and setting: the same measure for `CCS(=O)(=O)c1cc(Nc2ncc(F)c(N(C)c3cc(CO)c(C)cc3C)n2)ccc1N1CCN(C)CC1`: 3.8; for `CCS(=O)(=O)c1cc(Nc2ncc(F)c(N(Cc3ccccc3)c3cc(CO)ccc3C)n2)ccc1N1CCN(C)CC1`: 2.8; for `CCS(=O)(=O)c1cc(Nc2ncc(F)c(N(C)c3cc(CO)c(C)cc3C)n2)cc(N2CCOCC2)c1`: 3.8.
`Cc1ccc(CO)cc1N(C)c1nc(Nc2cc(N3CCOCC3)cc(S(C)(=O)=O)c2)ncc1F` had a logD in series [1] of 3.3.
Compound `Cc1cc(C)c(N(C)c2nc(Nc3cc(N4CCOCC4)cc(S(C)(=O)=O)c3)ncc2F)cc1CO` had a logD in series [1] of 3.8.
On the same count and under the same terms, as for `CN(c1cc(CO)ccc1Cl)c1nc(Nc2cc(N3CCOCC3)cc(S(C)(=O)=O)c2)ncc1F`, the figure is 3.7.
As to `CCS(=O)(=O)c1cc(Nc2ncc(F)c(N(C)c3cc(CO)ccc3C)n2)ccc1N1CCN(C)CC1`, the logD in series [1] is 3.
In turn, `CCS(=O)(=O)c1cc(Nc2ncc(F)c(N(C)c3cc(CO)c(C)cc3C)n2)ccc1N1C[C@@H]2C[C@H]1CN2C` gave a logD in series [1] of 2.5. For the same compound, the hepatocyte CLint in series [2] came out at 11 µL/min/1e6 cells. This compound gave a clearance in series [3] of 22 mL/min/kg. For the same compound, the Vd in series [4] was 1.4 L/kg. Further, the half-life in series [5] is 60 min. The same compound returned a maximum concentration (Cmax) in series [6] of 7.7 µM. Besides, the fraction unbound in series [7] stood at 0.029. The Activity result in the series with Mus musculus is listed as “Non-Toxic”.
Compound `Cc1ccc(N(C)c2nc(Nc3cc(N4CCOCC4)cc(S(C)(=O)=O)c3)ncc2F)cc1CO` yielded a logD in series [1] of 3.3.
